This passage reports inhibition, viability and Stability results from ChEMBL document CHEMBL2069258, “Novel phosphoramidate prodrugs of N-acetyl-(D)-glucosamine with antidegenerative activity on bovine and human cartilage explants” (J Med Chem, 2012).

Data set [1] relates to Cartilage tissue. Nature of the data set: Antidegenerative activity against bovine cartilage explant assessed as inhibition of IL1-induced of GAG release at 0.1 mM for 1 day before IL-1 treatment measured after 6 days by colorimetric analysis relative to control. It is filed as functional. The note with it: Bos taurus. Put shortly: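 Articular cartilage explants from different cows, equilibrated 24 h, then cultured one day in DMEM + hydrolyzed lactalbumin + 50 μg/mL vitamin C + penicillin/streptomycin + ITS with or without compound (0.1 mM). GAG release then induced with 10 ng IL-1 and continued six days, medium changed every two days. Medium GAG measured by Blyscan colorimetric assay. GAG fold-increase versus minus-IL-1 control. Percent reduction relative to IL-1-only fold. Triplicates per experiment, mean of n experiments.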

Data set [2] in a line: Cytotoxicity against bovine articular chondrocytes assessed as cell viability at 1 mM by MTT assay relative to control. The note with it: cattle, read-out: Activity. The arrangement: species or system Bos taurus. A digest of the protocol: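 Chondrocyte monolayer cultures exposed to compound in parallel with the explant experiments. Viability read by MTT, as percent of untreated control cells (100%). Mean of n experiments from different cows, each run in triplicate.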
(Tetrazolium dyes change colour on reduction, which living cells bring about.)

A short description of data set [3]: Cytotoxicity against bovine articular chondrocytes assessed as cell viability at 0.1 mM by MTT assay relative to control. The arrangement: species or system Bos taurus. The note with it: cattle, read-out: Activity. Put shortly:
(§1)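 Chondrocyte monolayers tested in parallel with the explant work. Viability measured by MTT and expressed as percent of untreated cells (no compound = 100%). Mean and SE over n experiments, each in triplicate.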

Data set [4] is described as follows: Cytotoxicity against human articular chondrocytes assessed as metabolic activity at 10 uM by WST-1 assay. The note with it: read-out: Activity.
Data set [5] can be described thus: Antidegenerative activity against human cartilage explant assessed as inhibition of IL1-induced of GAG release at 10 uM for 1 day before IL-1 treatment measured after 6 days by colorimetric analysis relative to control. The format is functional. As to conditions: Cartilage tissue. A digest of the protocol: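 Human cartilage explants, equilibrated 24 h, then cultured one day in DMEM + hydrolyzed lactalbumin + 50 μg/mL vitamin C + penicillin/streptomycin + ITS with compound. 10 ng IL-1 then added and culture continued six days, medium replaced every two days. Medium GAG measured by Blyscan colorimetric assay. Percent reduction = (mean control − mean sample release)/control × 100, against a 0.25% DMSO + IL-1 control.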

The nature of data set [6]: Stability of compound in guinea pig serum assessed as hydrolysis after 17 hrs by NMR analysis. It is filed as ADME, cell-free, Cavia porcellus. A digest of the protocol:
(§2)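 Prodrug disappearance followed by NMR in guinea pig or human serum at 37 °C, pH 7.0. Half-life taken from the apparent first-order rate constant, by linear regression of pseudo-first-order plots of prodrug concentration versus time.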

Data set [7] concerns Serum. Kind of data set: Stability of compound in human serum assessed as hydrolysis after 17 hrs by NMR analysis. The format is ADME, cell-free. A digest of the protocol:
as §2

Data set [8] is described as follows: Cytotoxicity against human articular chondrocytes assessed as metabolic activity at 250 uM by WST-1 assay. The note with it: read-out: Activity. Put shortly: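 Metabolic activity measured by WST-1 in parallel with the human explant assay and reported as a percentage.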
The test system of data set [9] is Cartilage tissue. Nature of the data set: Antidegenerative activity against bovine cartilage explant assessed as inhibition of IL1-induced of GAG release at 10 mM for 1 day before IL-1 treatment measured after 6 days by colorimetric analysis relative to control. It is filed as functional. As to conditions: Bos taurus. Put shortly: (§3)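 Articular cartilage explants from different cows, equilibrated 24 h, then cultured 1 day in DMEM with hydrolyzed lactalbumin, 50 μg/mL vitamin C, penicillin/streptomycin and ITS, with or without compound. IL-1 10 ng added; medium changed every two days; harvested 6 days later. GAG in medium by Blyscan colorimetric assay. Fold increase over minus-IL-1 control used to derive % reduction versus IL-1-only fold. Triplicate per experiment; mean and SE over n cows.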

Data set [10] has as its system Cartilage tissue. Nature of the data set: Antidegenerative activity against bovine cartilage explant assessed as inhibition of IL1-induced of GAG release at 1 mM for 1 day before IL-1 treatment measured after 6 days by colorimetric analysis relative to control. It is filed as functional. The note with it: Bos taurus. Put shortly: as §3
Data set [11] can be described thus: Cytotoxicity against bovine articular chondrocytes assessed as cell viability at 10 mM by MTT assay relative to control. The arrangement: species or system Bos taurus. The note with it: cattle, read-out: Activity. Put shortly:
as §1

Data set [12] can be described thus: Antidegenerative activity against human cartilage explant assessed as inhibition of IL1-induced of GAG release at 250 uM for 1 day before IL-1 treatment measured after 6 days by colorimetric analysis relative to control. The format is functional. The note with it: Cartilage tissue. A digest of the protocol: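 Human explants: 24 h equilibration, 1 day preincubation with compound in DMEM/lactalbumin/vitamin C/ITS medium, then IL-1 10 ng for 6 days with medium renewed every two days. Compounds dissolved in DMSO, with a 0.25% DMSO control. GAG released measured colorimetrically (Blyscan). % reduction = (mean control release − mean sample release)/control release × 100.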

The term inhibition denotes the relative decrease from the control value, in per cent. Take `CCOC(=O)CN(C)P(=O)(Oc1ccc(OC)cc1)O[C@H]1[C@H](O)[C@@H](CO)O[C@H](O)[C@@H]1NC(C)=O` (stereo partly specified): the inhibition at 100 µM in data set [1] is -24.9%. Also, the viability at 1000 µM in data set [2] came out at 80%. The viability at 100 µM in data set [3] turned out to be 32%.

As to `COc1ccc(OP(=O)(O[C@H]2[C@H](O)[C@@H](CO)O[C@H](O)[C@@H]2NC(C)=O)N2CCC[C@H]2C(=O)OC(C)C)cc1` (stereo partly specified), the viability at 10 µM in [4] came to 79.4%. Moreover, in data set [1], the inhibition at 100 µM came out at 17.5%. For the same compound, the viability at 100 µM in data set [3] came out at 90%. The inhibition at 10 µM in [5] was determined as 24.4%.

For the compound `CCC(C)OC(=O)[C@@H]1CCCN1P(=O)(Oc1ccc(OC)cc1)O[C@H]1[C@H](O)[C@@H](CO)O[C@H](O)[C@@H]1NC(C)=O` (stereo partly specified), the viability at 10 µM in data set [4] was determined as 53.9%. In addition, in [1], the inhibition at 100 µM is -4.4%. Also, in data set [2], the viability at 1000 µM was 7%. Further, the viability at 100 µM in data set [3] turned out to be 96%. Also, the inhibition at 10 µM in data set [5] turned out to be 27.1%.

On to `COc1ccc(OP(=O)(O[C@H]2[C@H](O)[C@@H](CO)O[C@H](O)[C@@H]2NC(C)=O)N2CCC[C@H]2C(=O)OC2CCCCC2)cc1` (stereo partly specified), for which, in data set [1], the inhibition at 100 µM was -9.6%.

On to `CCC[C@H](NP(=O)(Oc1ccc(OC)cc1)O[C@H]1[C@H](O)[C@@H](CO)O[C@H](O)[C@@H]1NC(C)=O)C(=O)OCC` (stereo partly specified), for which, in [1], the inhibition at 100 µM turned out to be 11.8%. For the same compound, the viability at 100 µM in [3] amounted to 93%.

`COc1ccc(OP(=O)(O[C@H]2[C@H](O)[C@@H](CO)O[C@H](O)[C@@H]2NC(C)=O)N2CCC[C@H]2C(=O)OC(C)(C)C)cc1` (stereo partly specified): the inhibition at 100 µM in [1] was -8%. In data set [2], the viability at 1000 µM was determined as 5%. Further, the viability at 100 µM in data set [3] amounted to 91%. Moreover, the Stability result in [6] and in data set [7] was “Stable” in each case.

Consider `COC(=O)[C@@H](NP(=O)(Oc1ccc(OC)cc1)O[C@H]1[C@H](O)[C@@H](CO)O[C@H](O)[C@@H]1NC(C)=O)C(C)C` (stereo partly specified), for which, in data set [1], the inhibition at 100 µM was -4.4%. The viability at 100 µM in data set [3] turned out to be 96%.

`COc1ccc(OP(=O)(O[C@H]2[C@H](O)[C@@H](CO)O[C@H](O)[C@@H]2NC(C)=O)N2CCC[C@H]2C(=O)OCc2ccccc2)cc1` (stereo partly specified): the viability at 10 µM in data set [4] was 115%. The inhibition at 10 µM in [5] turned out to be 28.8%.

As to `CCOC(=O)[C@@H]1CCCN1P(=O)(Oc1ccc(OC)cc1)O[C@H]1[C@H](O)[C@@H](CO)O[C@H](O)[C@@H]1NC(C)=O` (stereo partly specified), in data set [4], the viability at 10 µM stood at 66.4%. Moreover, the inhibition at 10 µM in data set [5] amounted to 38%.

Consider `CCCCOC(=O)[C@@H]1CCCN1P(=O)(Oc1ccc(OC)cc1)O[C@H]1[C@H](O)[C@@H](CO)O[C@H](O)[C@@H]1NC(C)=O` (stereo partly specified), for which the viability at 10 µM in data set [4] amounted to 87.1%. Also, the inhibition at 10 µM in data set [5] was 30.4%.

As for `CCOC(=O)[C@@H]1CCCN1P(=O)(Oc1ccc(OC)cc1)O[C@H]1[C@H](O)[C@@H](NC(C)=O)[C@H](O)O[C@@H]1CO` (stereo partly specified), the viability at 10 µM in [4] came out at 107%. Moreover, in data set [5], the inhibition at 10 µM worked out at 17.4%.

Turning to `COc1ccc(OP(=O)(N[C@@H](C)C(=O)OCc2ccccc2)O[C@H]2[C@H](O)[C@@H](CO)O[C@H](OC)[C@@H]2NC(C)=O)cc1` (stereo partly specified), the inhibition at 100 µM in data set [1] is -19%. Further, the viability at 100 µM in data set [3] amounted to 78%.

As for `COc1ccc(OP(=O)(N[C@H](C(=O)OCc2ccccc2)C(C)C)O[C@H]2[C@H](O)[C@@H](CO)O[C@H](OC)[C@@H]2NC(C)=O)cc1` (stereo partly specified), in [1], the inhibition at 100 µM worked out at 9.4%. In addition, the viability at 100 µM in data set [3] is 99%.

For `CCOC(=O)[C@@H]1CCCN1P(=O)(Oc1ccc(OC)cc1)O[C@H]1[C@H](O)[C@@H](CO)O[C@H](OC)[C@@H]1NC(C)=O` (stereo partly specified), the inhibition at 100 µM in data set [1] is -53.7%. Also, the viability at 100 µM in data set [3] amounted to 62%.

With `CCOC(=O)[C@@H](NP(=O)(Oc1ccc(OC)cc1)O[C@H]1[C@H](O)[C@@H](CO)O[C@H](OC)[C@@H]1NC(C)=O)C(C)C` (stereo partly specified), in data set [1], the inhibition at 100 µM was -52.5%. Further, the viability at 100 µM in data set [3] stood at 85%.

`CCOC(=O)CN(C)P(=O)(Oc1ccc(OC)cc1)O[C@H]1[C@H](O)[C@@H](CO)O[C@H](OC)[C@@H]1NC(C)=O` (stereo partly specified): the inhibition at 100 µM in data set [1] was -23.2%. Moreover, in data set [3], the viability at 100 µM was found to be 100%.

Turning to `N[C@H]1C(O)O[C@H](CO)[C@@H](O)[C@@H]1O` (stereo partly specified) [GLUCOSAMINE], the viability at 250 µM in data set [8] is 85.3%. Also, the viability at 10 µM in data set [4] amounted to 107%. For the same compound, the inhibition at 10000 µM in data set [9] stood at 19%. The inhibition at 1000 µM in data set [10] is 3.4%. In data set [1], the inhibition at 100 µM was found to be 0.8%. The viability at 10000 µM in [11] turned out to be 56%. Also, the viability at 1000 µM in [2] came to 88%. Besides, the viability at 100 µM in [3] is 106%. Further, in [5], the inhibition at 10 µM amounted to 10.3%. Moreover, in data set [12], the inhibition at 250 µM is 14.1%.

`CC(=O)N[C@@H]1[C@@H](O)[C@H](O)[C@@H](CO)O[C@H]1O` [N-ACETYLGLUCOSAMINE]: in data set [9], the inhibition at 10000 µM was determined as 9.3%. Also, in [10], the inhibition at 1000 µM is -1%. In addition, in data set [1], the inhibition at 100 µM is 5.4%. Also, in data set [11], the viability at 10000 µM worked out at 61%. Moreover, in data set [2], the viability at 1000 µM was found to be 70%. Further, the viability at 100 µM in [3] was found to be 107%.
